Legend:
HepG2 = test: Antiproliferative activity against human HepG2 cells after 48 hrs by MTT assay; assay type: functional, cell-based; settings: HepG2, 48 h
Method in brief: (§1)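 1×10^4 cells/well seeded and held 24 h at 37 °C, 5% CO2. Viability read after 48 h by MTT (4 h, 37 °C), DMSO solubilization, A570. Three independent experiments, mean ± SD.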

HeLa = test: Antiproliferative activity against human HeLa cells after 48 hrs by MTT assay; assay type: functional, cell-based; method in brief: as §1
[1] = Antiproliferative activity against human SW1116 cells after 48 hrs by MTT assay; assay type: functional, cell-based; settings: SW 1116, 48 h; method in brief: as §1
BGC-823 = test: Antiproliferative activity against human BGC823 cells after 48 hrs by MTT assay; assay type: functional, cell-based; settings: BGC-823, 48 h; method in brief: as §1
[2] = molecular target: Telomerase reverse transcriptase (Homo sapiens, UniProt O14746); test: Inhibition of telomerase in human SW1116 cells after 24 hrs by TRAP-PCR-ELISA assay; assay type: cell-based, SW 1116
Method in brief: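 Cells kept in DMEM with 10% FBS, streptomycin and penicillin at 37 °C, 5% CO2. Lysed in RIPA on ice for 30 min, supernatant cleared at 12,000g. Extract used in a TRAP kit, 35 PCR cycles, ELISA read at 490 nm. Mean ± SD.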

Chain of Telomerase reverse transcriptase (O14746 whole entry): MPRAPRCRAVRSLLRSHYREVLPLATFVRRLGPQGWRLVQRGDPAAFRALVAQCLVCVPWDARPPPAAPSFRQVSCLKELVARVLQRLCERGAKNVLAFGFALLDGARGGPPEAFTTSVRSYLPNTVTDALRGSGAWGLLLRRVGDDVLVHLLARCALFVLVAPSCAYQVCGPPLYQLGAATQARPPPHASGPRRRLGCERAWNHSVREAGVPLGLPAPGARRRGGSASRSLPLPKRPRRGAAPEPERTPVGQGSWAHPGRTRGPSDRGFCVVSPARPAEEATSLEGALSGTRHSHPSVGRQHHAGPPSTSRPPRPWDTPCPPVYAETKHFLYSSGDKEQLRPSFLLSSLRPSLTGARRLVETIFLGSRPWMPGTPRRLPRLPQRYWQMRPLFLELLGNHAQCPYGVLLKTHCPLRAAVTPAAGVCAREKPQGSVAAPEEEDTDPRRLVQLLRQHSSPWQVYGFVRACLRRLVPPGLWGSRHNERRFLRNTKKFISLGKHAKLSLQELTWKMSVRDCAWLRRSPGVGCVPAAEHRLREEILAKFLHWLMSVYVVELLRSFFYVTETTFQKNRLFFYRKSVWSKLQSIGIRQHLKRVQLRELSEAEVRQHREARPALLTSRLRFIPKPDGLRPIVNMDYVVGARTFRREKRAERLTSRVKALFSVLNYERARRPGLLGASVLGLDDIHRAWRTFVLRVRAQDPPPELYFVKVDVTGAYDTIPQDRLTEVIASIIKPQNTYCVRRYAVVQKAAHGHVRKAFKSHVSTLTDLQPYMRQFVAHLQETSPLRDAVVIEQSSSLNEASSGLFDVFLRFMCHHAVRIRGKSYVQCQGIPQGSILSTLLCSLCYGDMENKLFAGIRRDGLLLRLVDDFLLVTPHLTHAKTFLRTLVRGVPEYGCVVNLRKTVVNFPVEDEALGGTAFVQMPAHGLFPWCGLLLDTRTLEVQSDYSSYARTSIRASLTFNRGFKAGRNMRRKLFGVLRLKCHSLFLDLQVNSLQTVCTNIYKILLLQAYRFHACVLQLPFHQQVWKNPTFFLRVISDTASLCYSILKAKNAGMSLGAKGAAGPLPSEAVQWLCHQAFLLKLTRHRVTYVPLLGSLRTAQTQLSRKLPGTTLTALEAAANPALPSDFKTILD

| SMILES | IC50 (HepG2) [µM] | IC50 (HeLa) [µM] | IC50 [1] [µM] | IC50 (BGC-823) [µM] | IC50 [2] [µM] |
| --- | --- | --- | --- | --- | --- |
| c1ccc(CSc2nnc(-c3ccc4c(c3)OCCO4)o2)cc1 | 32.1 | 40.3 | 31.5 | 33.6 | 8.21 |
| Cc1cccc(CSc2nnc(-c3ccc4c(c3)OCCO4)o2)c1 | 33.4 | 32.8 | 27.2 | 31.2 | 3.26 |
| O=[N+]([O-])c1ccc(CSc2nnc(-c3ccc4c(c3)OCCO4)o2)cc1 | 35.4 | 27.5 | 14.6 | 23 | 2.71 |
| Fc1ccccc1CSc1nnc(-c2ccc3c(c2)OCCO3)o1 | 24 | 41.6 | 21.9 | 28.9 | 2.93 |
| O=[N+]([O-])c1ccccc1CSc1nnc(-c2ccc3c(c2)OCCO3)o1 | 38.1 | 32.7 | 20.8 | 23.3 | 12.1 |
| Cc1ccc(CSc2nnc(-c3ccc4c(c3)OCCO4)o2)cc1 | 41.9 | 45.4 | 32.5 | 31.6 | 5.04 |
| Fc1ccc(CSc2nnc(-c3ccc4c(c3)OCCO4)o2)cc1 | 38 | 41.2 | 21.6 | 28.7 | 3.67 |
| O=[N+]([O-])c1cccc(CSc2nnc(-c3ccc4c(c3)OCCO4)o2)c1 | 38.3 | 35.6 | 30.1 | 23.7 | 4.65 |
| Clc1ccc(CSc2nnc(-c3ccc4c(c3)OCCO4)o2)cc1 | 28.8 | 28.5 | 28.4 | 22.6 | 2.91 |
| Ic1ccc(CSc2nnc(-c3ccc4c(c3)OCCO4)o2)cc1 | 31.2 | 31.1 | 29.2 | 22.7 | 3.66 |
| Cc1ccccc1CSc1nnc(-c2ccc3c(c2)OCCO3)o1 | 22 | 19 | 23.9 | 22.6 | 1.27 |
| Brc1ccccc1CSc1nnc(-c2ccc3c(c2)OCCO3)o1 | 19.9 | 22.4 | 14.1 | 21.2 | 2.02 |
| Brc1cccc(CSc2nnc(-c3ccc4c(c3)OCCO4)o2)c1 | 24.9 | 25.9 | 20.1 | 20.6 | 2.45 |
| Brc1ccc(CSc2nnc(-c3ccc4c(c3)OCCO4)o2)cc1 | 8.54 | 23.6 | 24.5 | 22.2 | 1.66 |
| Clc1ccccc1CSc1nnc(-c2ccc3c(c2)OCCO3)o1 | 22.6 | 36.8 | 29.5 | 22.5 | 5.89 |
| Clc1cccc(CSc2nnc(-c3ccc4c(c3)OCCO4)o2)c1 | 33.4 | 31.8 | 25.2 | 26.9 | 2.34 |
| Fc1cccc(F)c1CSc1nnc(-c2ccc3c(c2)OCCO3)o1 | 41.6 | 43.2 | 36.3 | 36.1 | 15.8 |
| Fc1ccc(CSc2nnc(-c3ccc4c(c3)OCCO4)o2)c(F)c1 | 38.7 | 41.7 | 29.6 | 30.3 | 2.44 |
| Ic1ccccc1CSc1nnc(-c2ccc3c(c2)OCCO3)o1 | 7.21 | 20 | 12.2 | 18.9 | 1.83 |
| O=c1[nH]cc(F)c(=O)[nH]1 [FLUOROURACIL] | – | 110 | 95.2 | 100 | – |

From ChEMBL document CHEMBL1914319 (Bioorg Med Chem, 2011)
